Compound activity from PubChem BioAssay.
TDP2 inh = blocks human TDP2 phosphodiesterase activity; 0.34% of 370,000 active; AID 720702; recombinant TDP2, T5PNP hydrolysis, p-nitrophenol absorbance 415 nm; inhibition, % at 12.8 µM;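 active = inhibition above the mean of all tested compounds plus 3 SD, set per campaign, cut at about 25% in these data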;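 also: 0% = DMSO with enzyme and 100% = buffer with substrate but no TDP2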
Target sequence (O95551 whole entry, looked up): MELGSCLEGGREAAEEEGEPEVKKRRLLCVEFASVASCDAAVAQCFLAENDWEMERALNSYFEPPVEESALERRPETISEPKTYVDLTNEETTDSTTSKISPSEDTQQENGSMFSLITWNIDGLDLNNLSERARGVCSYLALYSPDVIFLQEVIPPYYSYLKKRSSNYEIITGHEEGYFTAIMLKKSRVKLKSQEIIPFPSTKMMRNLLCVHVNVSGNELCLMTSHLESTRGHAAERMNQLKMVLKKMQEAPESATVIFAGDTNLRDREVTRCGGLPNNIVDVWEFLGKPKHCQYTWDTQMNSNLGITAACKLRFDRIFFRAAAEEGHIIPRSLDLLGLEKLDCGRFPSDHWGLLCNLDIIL
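Evaluation: % inhibition relative to enzyme-containing and enzyme-free wells. Material: recombinant human TDP2. Benchmarks: enzyme-free and DMSO wells. Timing: enzyme reaction with compound for 2 h at 37 °C. Compound dosing: 12.8 µM only. Measured by: p-Nitrophenol epi absorbance. Reagent: T5PNP substrate at 5 mM, a TopII-DNA adduct mimic. Replication: single well per compound.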
LEDGF integ inh = blocks HIV-1 LEDGF/p75-dependent DNA integration. AID 743269. 0.64% of 370,000 active. inhibition, % at 3.7 µM. TR-FRET IN-LEDGF/p75 DNA integration, Eu/Cy5;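 active = inhibition above the screen-wide mean plus 3 SD, cut at about 13% in these data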;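 also: signal is the Cy5 over europium emission ratio at 671 and 618 nm; 0% = plate median of compound wells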
CASP6 VEID inh = inhibitors of human caspase-6 | P55212 | purified caspase-6, Z-VEID-R110 cleavage fluorescence | inhibition, % at 12.5 µM | 0.53% of 350,000 active;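 active = mean inhibition across replicates at least about 35%, with every replicate also reaching that limit, limit read from the data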;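 also: 0% = median of neutral control wells and 100% = no fluorescence left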
Target sequence (P55212 24-179 limits assumed): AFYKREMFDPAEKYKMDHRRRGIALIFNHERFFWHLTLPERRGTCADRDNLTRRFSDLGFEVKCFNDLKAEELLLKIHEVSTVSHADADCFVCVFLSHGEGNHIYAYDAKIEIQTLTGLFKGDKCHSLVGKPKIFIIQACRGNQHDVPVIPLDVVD
Target sequence (P55212 194-293 limits assumed): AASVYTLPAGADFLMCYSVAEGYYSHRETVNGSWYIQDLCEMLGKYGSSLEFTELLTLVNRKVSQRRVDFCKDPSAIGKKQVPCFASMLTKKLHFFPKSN
NSD2 HMT inh = NSD2 (human) methyltransferase inhibition. NSD2 peptide methylation, AlphaScreen, 120 min. O96028. inhibition, % at 12.5 µM. AID 743445. 0.54% of 310,000 active; in the data active = inhibition above about 50%
MBD2 DNA inh = inhibitors of human MBD2 binding to methylated oligonucleotide; Q9UBB5; TR-FRET; inhibition, % at 4.4 µM; 0.31% of 370,000 active; AID 686964; in the data active = inhibition above about 13%
UHRF1 binding = human UHRF1 methylated DNA binding inhibitors | Q96T88 | UHRF1 binding to methylated oligo, TR-FRET | inhibition, % at 4.4 µM | 0.75% of 370,000 active;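 also: UHRF1 SRA domain binding a hemimethylated CpG hairpin DNA probe; 0% = median of test compound wells and 100% = reference inhibitor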
UHRF1 DNA bind = inhibits human UHRF1 binding to methylated oligonucleotide, MBD2 counter-screen; shares compounds with MBD2 DNA inh; TR-FRET; inhibition, % at 4.4 µM; 25% of 1,000 active; AID 720530;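 also: UHRF1 SRA domain binding a labeled hemimethylated CpG hairpin DNA; 0% = vehicle only and 100% = reference inhibitor with vehicle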
MBD2 confirm = MBD2-DBD methyl-DNA binding inhibition, TR-FRET confirmation; shares compounds with MBD2 DNA inh; TR-FRET MBD2-DBD binding to methylated oligonucleotide; inhibition, % at 4.4 µM; 26% of 1,000 active; in the data active = inhibition above about 14%
The depositor's hits bear a star; / = no result shown. Rows were chosen to be rich in hits. Some 1.8% of all compounds tested hit in one or more screens of this group. Rule as the data show it, unless noted: active = inhibition above about 21%; inactive = the rest.

SMILES	TDP2 inh	LEDGF integ inh	CASP6 VEID inh	NSD2 HMT inh	MBD2 DNA inh	UHRF1 binding	UHRF1 DNA bind	MBD2 confirm
CCOC(=O)[C@H]1[C@H]2COc3ccccc3[C@@H]2N2C(=O)c3ccccc3NC(=O)[C@@]12C	-1	0	4	/	18*	20	7	3
CN(C)c1ncc(C2=C(Cl)C(=O)C(N3CCCC3)=C(Cl)C2=O)s1	27*	63*	/	57*	24*	73*	36*	24*
C[C@@H]1CCCCO[C@H](CN(C)C(=O)CCC(F)(F)F)[C@H](C)CN([C@H](C)CO)C(=O)c2cc(NS(=O)(=O)c3ccccc3)ccc2O1	/	/	1	/	/	/	/	/
COc1ccc2c(CC(=O)N3CCN(S(=O)(=O)c4ccc(F)cc4)CC3)coc2c1	-11	8	-3	-1	73*	7	12	6
O=C(NCC1CCN(C(=O)C(=O)c2cccs2)CC1)c1ccc2c(c1)CCO2	11	-3	-1	10	19*	14	7	3
COc1ccc(NC(=O)CSc2nc3ccccc3c(=O)n2CCC(=O)N2CCCCC2)cc1	4	1	/	1	-1	0	/	/
Cc1ccc(S(=O)(=O)Nc2ccc3c(c2)C(=O)N([C@@H](C)CO)C[C@@H](C)[C@H](CN(C)CC2CCCCC2)O3)cc1	/	/	-2	/	/	/	/	/
CCCCC(=O)Nc1cccc(NC(=S)NC(=O)C(C)C)c1	2	0	3	-1	2	-1	/	/
COc1ccc2c(c1OC)c(=O)n1c3ccc(OC(C)C(=O)NCCN4CCOCC4)cc3c3ccnc2c31 (stereo not drawn)	-4	-1	-4	/	36*	43*	52*	50*
COc1ccc(C(=O)OCC(=O)c2ccc[nH]2)cc1	-14	8	4	19	67*	13	9	2
Cc1ccc(S(=O)(=O)Nc2ccccc2N=Cc2c(F)c(F)c(F)c(F)c2F)cc1	0	2	0	-2	14*	-1	5	2
CC(=O)Nc1ccc2nc(C)n(Cc3ccc(Cl)cc3)c(=O)c2c1	-5	2	/	0	15*	23*	6	2
COc1ccc(C(C)=O)cc1COC(=O)c1ccc2c(c1)OCO2	0	0	/	-3	14*	1	8	4
c1cncc(-c2ccc(C3[C@H]4CNC[C@@H]3N4CC3CCCCC3)cc2)c1 (stereo partly drawn)	/	/	-2	/	/	/	/	/
C[C@@H]1CN([C@H](C)CO)C(=O)Cc2cc(N(C)C)ccc2O[C@H]1CN(C)Cc1ccc(-c2ccccc2)cc1	/	/	0	/	/	/	/	/
CCN(CC)CCNC(=O)c1ccc2c(c1NCCO)C(=O)c1ccccc1C2=O	16	11	36*	/	22*	4	15	30*
CO[C@@H]1CN(C)C(=O)c2ccc(NC(=O)Nc3cc(F)ccc3F)cc2OC[C@@H](C)N(C(=O)c2cnccn2)C[C@@H]1C	/	/	1	/	/	/	/	/
CCCCn1c(SCC(=O)Nc2sc3c(c2C(N)=O)CCC3)nnc1-c1ccccc1	3	-1	/	5	13*	20	6	2
CC1Sc2ccccc2N(Cc2ccc(OC(F)(F)F)cc2)C1=O (stereo not drawn)	-1	-1	1	-4	26*	17	5	5
CC(C)(C)c1ccc(CC(=O)N2CCC2(C)C(=O)Nc2cccc3cccnc23)cc1 (stereo not drawn)	-2	-1	0	1	-1	0	/	/
CCS(=O)(=O)N1[C@H](CO)[C@@H](c2ccccc2)C12CN(C(=O)C1CC1)C2	/	/	1	/	/	/	/	/
CC(C)CC#Cc1ccc([C@H]2[C@@H](CO)N3C(=O)CN(C(=O)Cc4ccccc4)C[C@@H]23)cc1	/	/	1	/	/	/	/	/
COc1ccc2c3c(n(C)c2c1)[C@@H](CO)N(C(=O)Nc1ccc(F)cc1)CC31CCN(C(=O)c2ccccc2F)CC1	/	/	0	/	/	/	/	/
O=C(CN1CCOCC1)NCCC12CC3CC(CC(C3)C1)C2	-6	-2	/	2	14*	4	2	4
Cc1ccc(SCC(=O)NCc2ccccc2)cc1	8	-6	0	-1	3	-1	/	/
SMILES	TDP2 inh	LEDGF integ inh	CASP6 VEID inh	NSD2 HMT inh	MBD2 DNA inh	UHRF1 binding	UHRF1 DNA bind	MBD2 confirm
COc1cccc(CNC(=O)CCCn2ccc3cc(S(=O)(=O)N4CCCC4)ccc32)c1	-18	-1	3	-13	-3	-1	/	/
C[C@H](CO)N1C[C@H](C)[C@@H](CN(C)C(=O)CC2CC2)Oc2ncc(C#C[C@@H](C)O)cc2C1=O	/	/	-3	/	/	/	/	/
CCCNC(=O)[C@H]1[C@H](CO)[C@H]2Cn3c(ccc(-c4ccccc4)c3=O)[C@@H]1N2C(=O)CC	/	/	-1	/	/	/	/	/
c1ccc(SC23CC4CC(CC(C4)C2)C3)nc1	0	-5	-1	27	13*	1	8	3
COc1ccc(N2CCN(C(=O)c3ccc4c(c3)CC(c3ccccc3)OC4=O)CC2)cc1 (stereo not drawn)	-5	0	-1	0	14*	21*	10	6
Cc1ccc(-c2c(C)c(-c3ccc(F)cc3)nc(N)c2C#N)o1	-5	2	/	1	19*	-3	-1	5
O=C(CCCCn1c(=O)c2ccccc2n(Cc2ccccc2)c1=O)NC1CCN(Cc2ccccc2)CC1	5	-4	-2	-4	13*	27*	4	2
COc1cccc(/C=N/N2CCOCC2)c1O	0	1	2	2	0	-1	/	/
Cc1cc(NS(=O)(=O)c2ccc(NC(=O)Cc3cccs3)cc2)no1	/	/	9	7	/	/	/	/
CC(=O)c1ccc(OC2(C)CCN(Cc3cc4ccccc4[nH]3)C2)cc1 (stereo not drawn)	4	-2	-2	3	13*	9	5	2
O=C(NCC(c1cccs1)N1CCOCC1)c1cn(-c2ccccc2)nc1-c1ccc(Cl)cc1 (stereo not drawn)	2	4	7	0	14*	-5	7	3
COC(=O)[C@]12C[C@H](CC(=O)NCC3CCCCC3)C(=O)N(Cc3ccccc3)C1=C[C@H](C(C)(C)C)O[C@@H]2C	7	0	1	/	20*	24*	3	2
COc1ccc2nc(C)cc(Nc3ccc(N4CCN(C)CC4)cc3)c2c1	-17	10	/	13	56*	54*	49*	51*
C=CC[C@@H](CC(=O)NCCO)C(=O)N[C@H](C)COC(=O)[C@@H](CC=C)Cc1ccc(F)cc1	12	0	-5	/	53*	0	1	2
COc1cc2c(cc1OC)-c1c(OC)c(OC)cc3ccnc(c13)C2=O	6	-2	7	/	33*	37*	53*	46*
COc1ccc(NS(=O)(=O)c2ccc(SC)cc2)c(OC)c1	4	2	/	-1	17*	23*	5	3
